In PMC4828293 (Bioorganic & medicinal chemistry, 2015):
Entries after “also recorded” stand apart in the source; their conditions may differ. Where two headings read alike, the source gives them in different places.

Legend:
[1] = tested on: tubulin; assay: Inhibition of [3H]colchicine binding to tubulin; details: 1.0 μM tubulin, 5.0 μM [3H]colchicine
[2] = tested on: DU-145 (prostate); assay: SRB cytotoxicity assay, DU-145; type: cell-based, human; details: DU-145, 48 h, read-out: GI50 (μM) SRB assay DU-145
How it was run: (§1)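 Serial dilutions of the test compound were added to the cells for 48 h. Cells were then fixed with trichloroacetic acid, washed, dried and stained with sulforhodamine B. The dye was solubilised and read at 540 nm, normalised to 630 nm.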

[3] = tested on: SK-OV-3 (ovarian); assay: SRB cytotoxicity assay, SK-OV-3; type: cell-based, human; details: SK-OV-3, 48 h, read-out: GI50 (μM) SRB assay SK-OV-3
How it was run: as §1

[4] = tested on: NCI-H460 (lung); assay: SRB cytotoxicity assay, NCI-H460; type: cell-based, human; details: NCI-H460, 48 h, read-out: GI50 (μM) SRB assay NCI-H460
How it was run: as §1

[5] = tested on: MDA-MB-231-luc orthotopic human tumor xenografts; assay: In vivo dynamic bioluminescence imaging; parameters: species or system SCID mice
How it was run: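 Female SCID mice carried orthotopic mammary fat pad tumors grown from […] MDA-MB-231-Luc cells (stable lentiviral firefly luciferase) in 30% Matrigel, used at about 5 mm diameter. Under 2% isoflurane in O2, mice received D-luciferin 120 mg/kg in saline SC at the fore-back neck, and BLI images were taken over 35 min. The test compound (20, 30 or 40 mg/kg), saline, or CA4P 120 mg/kg was given IP immediately after baseline. BLI was repeated with fresh luciferin at 4 and 24 h, and light intensity-time curves were analysed.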

[6] = target: purified bovine brain tubulin (Bos taurus, UniProt P81947+Q6B856); details: read-out: Inhibition of tubulin polymerization IC50 (μM) ± SD; cited from earlier work
[7] = tested on: human cancer cell lines [SK-OV-3 (ovarian), NCI-H460 (lung), and DU-145 (prostate)]; assay: SRB cytotoxicity assay, panel of three human cancer cell lines; type: cell-based; details: read-out: GI50 against two of the three cell lines
How it was run: as §1

[8] = tested on: breast tumor bearing SCID mice; assay: Acute toxicity in breast tumor bearing SCID mice; type: in vivo; details: IP administration of saline solutions, doses up to 40 mg/kg

Sequence of purified bovine brain tubulin (P81947 whole entry): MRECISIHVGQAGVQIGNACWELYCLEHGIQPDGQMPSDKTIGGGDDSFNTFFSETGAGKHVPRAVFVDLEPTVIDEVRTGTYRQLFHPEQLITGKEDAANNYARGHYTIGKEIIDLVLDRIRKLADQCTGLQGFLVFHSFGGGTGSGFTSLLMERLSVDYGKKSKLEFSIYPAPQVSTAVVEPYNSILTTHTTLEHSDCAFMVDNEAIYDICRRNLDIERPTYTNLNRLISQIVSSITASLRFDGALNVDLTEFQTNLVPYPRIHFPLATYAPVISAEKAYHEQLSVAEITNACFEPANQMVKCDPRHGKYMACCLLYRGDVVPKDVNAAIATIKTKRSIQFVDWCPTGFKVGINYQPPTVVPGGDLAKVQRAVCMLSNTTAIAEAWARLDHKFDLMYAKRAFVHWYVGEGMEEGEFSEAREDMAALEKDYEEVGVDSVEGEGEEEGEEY
Sequence of purified bovine brain tubulin (Q6B856 whole entry): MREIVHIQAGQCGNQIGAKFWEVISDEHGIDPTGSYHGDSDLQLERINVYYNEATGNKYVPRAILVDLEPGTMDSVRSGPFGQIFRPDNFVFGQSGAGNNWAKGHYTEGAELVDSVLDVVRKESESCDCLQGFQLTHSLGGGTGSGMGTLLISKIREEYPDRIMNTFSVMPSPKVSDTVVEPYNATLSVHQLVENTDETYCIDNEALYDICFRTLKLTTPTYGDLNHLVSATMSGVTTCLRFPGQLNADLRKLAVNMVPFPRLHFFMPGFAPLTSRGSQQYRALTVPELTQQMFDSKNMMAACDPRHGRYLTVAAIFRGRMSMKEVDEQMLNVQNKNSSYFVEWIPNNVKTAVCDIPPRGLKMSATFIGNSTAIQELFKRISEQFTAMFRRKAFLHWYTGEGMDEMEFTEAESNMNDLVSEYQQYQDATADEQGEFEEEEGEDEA

In the case of `COc1ccc(/C=C\c2cc(OC)c(OC)c(OC)c2)cc1O` [CA4, combretastatin A-4, reference compound], the “% Inhibition of colchicine binding ± SD” value ([1]; 1 μM inhibitor) was 84 ± 3%, the GI50 ([2]; Homo sapiens) was 0.00327 µM and the GI50 ([3]; Homo sapiens) was 0.00455 µM. The GI50 ([4]; Homo sapiens) was 0.00223 µM.
With `COc1ccc(/C=C\c2cc(OC)c(OC)c(OC)c2)cc1OP(=O)(O)O` [CA4P, combretastatin A-4P, reference compound] the GI50 ([2]; average of n ≥ 3) was 0.00323 µM, the “reduction of BLI signal / light emission” value ([5]; CA4P 120 mg/kg IP in saline, 4 h) was “greater than 90%” and the “reduction of BLI signal (remained depressed)” value ([5]; CA4P 120 mg/kg IP in saline, after 24 h) was greater than 75%. The GI50 ([3]; average of n ≥ 3) was 0.00119 µM, the IC50 [6] was greater than 40 µM and the GI50 ([4]; average of n ≥ 3) was 0.00194 µM.
`COc1ccc2c(c1OC)CCCC=C2c1ccccc1` [Compound 28, 3,4-Dimethoxy-9-phenyl-6,7-dihydro-5H-benzo[7]annulene] showed a GI50 ([2]; Homo sapiens) of 89.3 µM, a GI50 ([3]; Homo sapiens) of 32.7 µM and a GI50 ([4]; Homo sapiens) of 37.5 µM.
In the case of `COc1ccc2c(c1)CCCC=C2c1cc(OC)c(OC)c(OC)c1` [Compound 29, 3-Methoxy-9-(3′,4′,5′-trimethoxyphenyl)-6,7-dihydro-5H-benzo[7]annulene], the “% Inhibition of colchicine binding ± SD” value ([1]; 1 μM inhibitor) was 37 ± 5%, the “% Inhibition of colchicine binding ± SD” value ([1]; 5 μM inhibitor) was 72 ± 0.8% and the GI50 ([2]; Homo sapiens) was 0.0619 µM. The GI50 ([3]; Homo sapiens) was 0.0516 µM and the GI50 ([4]; Homo sapiens) was 0.0527 µM.
In the case of `COc1ccc2c(c1C)CCCC=C2c1cc(OC)c(OC)c(OC)c1` [Compound 30, 3-Methoxy-4-methyl-9-(3′,4′,5′-trimethoxyphenyl)-6,7-dihydro-5H-benzo[7]annulene], the “% Inhibition of colchicine binding ± SD” value ([1]; 5 μM inhibitor) was 65 ± 0.6 (5 μM) %, the GI50 ([2]; Homo sapiens) was 0.644 µM and the GI50 ([3]; Homo sapiens) was 0.33 µM. For the same compound, the GI50 ([4]; Homo sapiens) was 0.422 µM.
`CCc1c(OC)ccc2c1CCCC=C2c1cc(OC)c(OC)c(OC)c1` [Compound 31, 4-Ethyl-3-methoxy-9-(3′,4′,5′-trimethoxyphenyl)-6,7-dihydro-5H-benzo[7]annulene] gave a GI50 ([2]; Homo sapiens) of 1.51 µM, a GI50 [7] of less than 1 µM and a GI50 ([3]; Homo sapiens) of 0.568 µM. The GI50 ([4]; Homo sapiens) was 0.763 µM.
`CCCc1c(OC)ccc2c1CCCC=C2c1cc(OC)c(OC)c(OC)c1` [Compound 32, 3-Methoxy-4-propyl-9-(3′,4′,5′-trimethoxyphenyl)-6,7-dihydro-5H-benzo[7]annulene] gave a GI50 ([2]; Homo sapiens) of 6.03 µM, a GI50 ([3]; Homo sapiens) of 2.96 µM and a GI50 ([4]; Homo sapiens) of 3.32 µM.
`COc1ccc2c(c1OC)CCCC=C2c1cc(C(F)(F)F)cc(C(F)(F)F)c1` [Compound 34, 9-(3′,5′-Bis(trifluoromethyl)phenyl)-3,4-dimethoxy-6,7-dihydro-5H-benzo[7]annulene] showed a GI50 ([2]; Homo sapiens) of 52.1 µM, a GI50 ([3]; Homo sapiens) of 31.1 µM and a GI50 ([4]; Homo sapiens) of 25.5 µM.
With `COc1cc(C2=CCCCc3c2ccc(OC)c3OC)cc(OC)c1OC` [Compound 35, 3,4-Dimethoxy-9-(3′,4′,5′-trimethoxyphenyl)-6,7-dihydro-5H-benzo[7]annulene] the “% Inhibition of colchicine binding ± SD” value ([1]; 5 μM inhibitor) was 30 ± 4%, the “% Inhibition of colchicine binding ± SD” value ([1]; 50 μM inhibitor) was 56 ± 4% and the GI50 ([2]; Homo sapiens) was 0.708 µM. It also gave a GI50 ([3]; Homo sapiens) of 0.277 µM and a GI50 ([4]; Homo sapiens) of 0.593 µM.
`COc1ccc(C2=CCCCc3c2ccc(OC)c3OC)cc1` [Compound 36, 3,4-Dimethoxy-9-(4′-methoxyphenyl)-6,7-dihydro-5H-benzo[7]annulene] showed a GI50 ([2]; Homo sapiens) of 48.3 µM, a GI50 ([3]; Homo sapiens) of 20.5 µM and a GI50 ([4]; Homo sapiens) of 33.4 µM.
For `COc1ccc(C2=CCCCc3cc(OC)ccc32)cc1` [Compound 37, 3-Methoxy-9-(4′-methoxyphenyl)-6,7-dihydro-5H-benzo[7]annulene], the GI50 ([2]; Homo sapiens) was 68.7 µM, the GI50 ([3]; Homo sapiens) was 40.7 µM and the GI50 ([4]; Homo sapiens) was 57.7 µM.
`COc1ccc2c(c1OC)CCCC=C2c1ccc(OC)c(OC)c1OC` [Compound 61, 3,4-Dimethoxy-9-(2′,3′,4′-trimethoxyphenyl)-6,7-dihydro-5H-benzo[7]annulene] gave a GI50 ([2]; Homo sapiens) of 26.2 µM, a GI50 ([3]; Homo sapiens) of 6.96 µM and a GI50 ([4]; Homo sapiens) of 10.5 µM.
With `COc1ccc2c(c1)CCCC=C2c1ccc(OC)c(OC)c1OC` [Compound 62, 3-Methoxy-9-(2′,3′,4′-trimethoxyphenyl)-6,7-dihydro-5H-benzo[7]annulene] the “% Inhibition of colchicine binding ± SD” value ([1]; 1 μM inhibitor) was 36 ± 5%, the “% Inhibition of colchicine binding ± SD” value ([1]; 5 μM inhibitor) was 69 ± 3% and the GI50 ([2]; Homo sapiens) was 0.0562 µM. It also gave a GI50 ([3]; Homo sapiens) of 0.0432 µM and a GI50 ([4]; Homo sapiens) of 0.12 µM.
With `COc1ccc2c(c1O)CCCC=C2c1ccccc1` [Compound 64, 3-Methoxy-9-phenyl-6,7-dihydro-5H-benzo[7]annulen-4-ol] the GI50 ([2]; Homo sapiens) was 4.4 µM, the GI50 [7] was less than 1 µM and the GI50 ([3]; Homo sapiens) was 0.557 µM. For the same compound, the GI50 ([4]; Homo sapiens) was 0.652 µM.
With `COc1ccc2c(c1O)CCCC=C2c1cc(C(F)(F)F)cc(C(F)(F)F)c1` [Compound 65, 9-(3′,5′-Bis(trifluoromethyl)phenyl)-3-methoxy-6,7-dihydro-5H-benzo[7]annulen-4-ol] the “% Inhibition of colchicine binding ± SD” value ([1]; 5 μM inhibitor) was 8.5 ± 4%, the “% Inhibition of colchicine binding ± SD” value ([1]; 50 μM inhibitor) was 37 ± 5% and the GI50 ([2]; Homo sapiens) was 4.92 µM. It also gave a GI50 ([3]; Homo sapiens) of 4.81 µM and a GI50 ([4]; Homo sapiens) of 4.39 µM.
`Oc1ccc2c(c1O)CCCC=C2c1cc(C(F)(F)F)cc(C(F)(F)F)c1` [Compound 66, 9-(3′,5′-Bis(trifluoromethyl)phenyl)-6,7-dihydro-5H-benzo[7]annulene-3,4-diol] gave a GI50 ([2]; Homo sapiens) of 21.8 µM, a GI50 ([3]; Homo sapiens) of 16.8 µM and a GI50 ([4]; Homo sapiens) of 25 µM.
For `COc1ccc(C2=CCCCc3c2ccc(OC)c3O)cc1` [Compound 67, 3-Methoxy-9-(4′-methoxyphenyl)-6,7-dihydro-5H-benzo[7]annulen-4-ol], the GI50 ([2]; Homo sapiens) was 8.59 µM, the GI50 ([3]; Homo sapiens) was 18.4 µM and the GI50 ([4]; Homo sapiens) was 10.6 µM.
With `COc1cc(C2=CCCCc3cc(O)ccc32)cc(OC)c1OC` [Compound 68, 9-(3′,4′,5′-Trimethoxyphenyl)-6,7-dihydro-5H-benzo[7]annulen-3-ol] the “% Inhibition of colchicine binding ± SD” value ([1]; 5 μM inhibitor) was 27 ± 5 (5 μM) %, the GI50 ([2]; Homo sapiens) was 1.02 µM and the GI50 ([3]; Homo sapiens) was 0.527 µM. For the same compound, the GI50 ([4]; Homo sapiens) was 0.647 µM.
`COc1cc(C2=CCCCc3c2ccc(O)c3O)cc(OC)c1OC` [Compound 70, 9-(3′,4′,5′-Trimethoxyphenyl)-6,7-dihydro-5H-benzo[7]annulene-3,4-diol] gave a GI50 ([2]; Homo sapiens) of 1.53 µM, a GI50 ([3]; Homo sapiens) of 0.346 µM and a GI50 ([4]; Homo sapiens) of 0.691 µM.
In the case of `COc1ccc2c(c1O)CCCC=C2c1ccc(OC)c(OC)c1OC` [Compound 71, 3-Methoxy-9-(2′,3, ′4′-trimethoxyphenyl)-6,7-dihydro-5H-benzo[7]annulen-4-ol], the GI50 ([2]; average of n ≥ 3) was 7.54 µM, the GI50 ([3]; average of n ≥ 3) was 3.53 µM and the GI50 ([4]; average of n ≥ 3) was 4.24 µM.
In the case of `COc1ccc2c(c1O)CCCCC2c1cc(OC)c(OC)c(OC)c1` (centres unmarked) [Compound 72, 2-Methoxy-5-(3′,4′,5′-trimethoxyphenyl)-6,7,8,9-tetrahydro-5H-benzo[7]annulen-1-ol], the “% Inhibition of colchicine binding ± SD” value ([1]; 1 μM inhibitor) was 21 ± 0.9%, the “% Inhibition of colchicine binding ± SD” value ([1]; 5 μM inhibitor) was 67 ± 0.6% and the GI50 ([2]; Homo sapiens) was 0.57 µM. For the same compound, the GI50 ([3]; Homo sapiens) was 0.408 µM and the GI50 ([4]; Homo sapiens) was 0.141 µM.
For `COc1cc(C2CCCCc3c2ccc(OC)c3OP(=O)([O-])[O-])cc(OC)c1OC.[Na+].[Na+]` (centres unmarked) [Compound 73, 2-Methoxy-5-(3′,4′,5′-trimethoxyphenyl)-6,7,8,9-tetrahydro-5H-benzo[7]annulen-1-yl disodium phosphate], the GI50 ([2]; average of n ≥ 3) was 0.753 µM, the “effect on light emission (dynamic BLI)” value ([5]; 30 mg/kg, 4 h after administration) was “modest effect” and the “reduction of the emitted BLI signal” value ([5]; 40 mg/kg IP in saline, 4 h after administration) was “about 50%”. For the same compound, the BLI signal recovery ([5]; 20, 30 or 40 mg/kg IP, within 24 h) was “generally returned to its original level; also recorded: substantial recovery”, the “reduction of BLI signal” value ([5]; 20 or 30 mg/kg IP in saline, 4 h after administration) was “modest reduction” and the GI50 ([3]; average of n ≥ 3) was 0.357 µM. The GI50 ([4]; average of n ≥ 3) was 0.145 µM and the “acute toxicity over 24 h” value [8] was “no obvious acute toxicity”.
For `COc1ccc2c(c1OP(=O)(O)O)CCCC=C2c1cc(C(F)(F)F)cc(C(F)(F)F)c1` [Compound 74, 9-(3′,5′-Bis(trifluoromethyl)phenyl)-3-methoxy-6,7-dihydro-5H-benzo[7]annulen-4-yl disodium phosphate], the GI50 ([2]; average of n ≥ 3) was 17.5 µM, the GI50 ([3]; average of n ≥ 3) was 17.2 µM and the GI50 ([4]; average of n ≥ 3) was 16.3 µM.
